One assay addresses Sodium-dependent dopamine transporter (Homo sapiens, UniProt Q01959). Put plainly: Inhibition of human DAT expressed in COS1 cells. It counts as cell-based, COS-1. To be noted: read-out: -Log Ki (converted). In a few lines: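 COS-1 cells stably transfected with hDAT (pIRES, Blasticidin selection), grown in DMEM/10% FCS at 37 °C, 5% CO2. Membranes homogenized in 150 mM NaCl/50 mM Tris/20 mM EDTA, resuspended in PBSCM.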
Sequence of Sodium-dependent dopamine transporter (Q01959 whole entry): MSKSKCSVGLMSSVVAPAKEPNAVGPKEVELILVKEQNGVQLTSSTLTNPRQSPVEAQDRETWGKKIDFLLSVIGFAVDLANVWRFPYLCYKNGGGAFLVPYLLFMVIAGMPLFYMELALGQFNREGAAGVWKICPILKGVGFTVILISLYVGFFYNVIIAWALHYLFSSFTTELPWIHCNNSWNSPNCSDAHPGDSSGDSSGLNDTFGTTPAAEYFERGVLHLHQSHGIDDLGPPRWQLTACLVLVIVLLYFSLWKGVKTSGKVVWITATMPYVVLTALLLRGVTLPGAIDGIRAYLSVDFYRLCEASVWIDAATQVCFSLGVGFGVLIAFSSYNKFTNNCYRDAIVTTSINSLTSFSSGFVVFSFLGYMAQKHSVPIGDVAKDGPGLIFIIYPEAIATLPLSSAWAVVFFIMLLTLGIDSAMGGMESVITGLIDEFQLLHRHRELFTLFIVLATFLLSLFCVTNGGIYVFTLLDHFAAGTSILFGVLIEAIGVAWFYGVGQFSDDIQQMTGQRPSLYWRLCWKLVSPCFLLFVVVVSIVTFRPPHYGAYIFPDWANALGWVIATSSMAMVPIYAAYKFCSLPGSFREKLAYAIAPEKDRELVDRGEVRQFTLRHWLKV
`COC(=O)C1=C(c2cccc(Cl)c2)CCCC1`: the Ki is 117 µM.

Consider `COC(=O)C1=C(c2ccc3ccccc3c2)CCCC1`, for which the inhibition constant (Ki) is 11.7 µM.

Turning to `COC(=O)C1=C(c2cccc(Cl)c2)CCC1`, the Ki is 34.7 µM.

For `COC(=O)C1=C(c2ccc(C(C)=O)cc2)CCC1`, the Ki is 331 µM.

On to `COC(=O)C1=C(c2ccc(Cl)cc2)C2CCC1N2` (stereo unspecified), for which the Ki is 26.9 µM.

Turning to `COC(=O)C1=C(c2ccc(Cl)cc2)C2CCC1O2` (stereo unspecified), the Ki is 18.2 µM.

Consider `COC(=O)C1=C(c2ccc3ccccc3c2)C2CCC1N2` (stereo unspecified), for which the inhibitory constant (Ki) is 1.74 µM.

On to `COC(=O)C1=C(c2ccc(-c3ccccc3)cc2)C2CCC1C2` (stereo unspecified), for which the Ki is 603 µM.

In the case of `COC(=O)C1=C(c2ccc(Cl)c(Cl)c2)C2CCC1C2` (stereo unspecified), the Ki is 6.76 µM.

As to `COC(=O)C1=C(c2cccc(Cl)c2Cl)C2CCC1C2` (stereo unspecified), the Ki is 14.8 µM.

For the compound `COC(=O)C1=C(c2cccc(Cl)c2)C2CCC1N2` (stereo unspecified), the Ki was 33.9 µM.

With `COC(=O)C1=C(c2ccc(Cl)c(Cl)c2)CCC1`, the Ki was 1.95 µM.

For `COC(=O)C1=C(c2ccc(-c3ccccc3)cc2)C2CCC1N2` (stereo unspecified), the Ki was 24.5 µM.

Consider `COC(=O)C1=C(c2ccc3ccccc3c2)C2CCC1C2` (stereo unspecified), for which the Ki is 4.27 µM.

For `COC(=O)C1=C(c2ccc(Cl)cc2Cl)C2CCC1C2` (stereo unspecified), the Ki is 22.9 µM.

For the compound `COC(=O)C1=C(c2cccc(Cl)c2)C2CCC1C2` (stereo unspecified), the Ki was 105 µM.

Take `COC(=O)C1=C(c2ccccc2)C2CCC1N2` (stereo unspecified): the Ki is 447 µM.

In the case of `COC(=O)C1=C(c2ccc3ccccc3c2)CCC1`, the Ki was 4.17 µM.

With `COC(=O)C1=C(c2ccc(Cl)c(Cl)c2)C2CCC1N2` (stereo unspecified), the Ki is 1.1 µM.

For `COC(=O)C1=C(c2ccccc2)C2CCC1C2` (stereo unspecified), the Ki was 646 µM.

Consider `COC(=O)C1=C(c2ccc(Cl)cc2)C2CCC1C2` (stereo unspecified), for which the Ki is 25.1 µM.

As for `COC(=O)C1=C(c2ccccc2Cl)C2CCC1C2` (stereo unspecified), the Ki was 372 µM.

Staying with this assay, now noted: read-out: Ki.
Consider `COC(=O)C1=C(c2cc(C)c(C)cc2C)C2CCC1C2` (stereo unspecified), for which the Ki was 32.2 µM.

In the case of `COC(=O)C1=C(c2cccc([N+](=O)[O-])c2)C2CCC1N2` (stereo unspecified), the Ki was 232 µM.

For the compound `COC(=O)C1=C(c2ccc(C)c(F)c2)C2CCC1C2` (stereo unspecified), the Ki is 56 µM.

`COC(=O)C1=C(c2ccc([N+](=O)[O-])cc2)C2CCC1N2` (stereo unspecified): the Ki came out at 67.9 µM.

The values are drawn from ChEMBL document CHEMBL1149591, “QSAR studies and pharmacophore identification for arylsubstituted cycloalkenecarboxylic acid methyl esters with affinity for the human dopamine transporter” (Bioorg Med Chem, 2007).
